Screens: PubChem, several laboratories
NCF1 inh: inhibitors of human p47phox binding | inhibition, % at 24.7 µM | 220,000 tested, 0.53% active | AID 1274 | p47phox/p22phox peptide binding, fluorescence polarization, 2 h;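 active = inhibition above about 30%, limit read from the data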
Target sequence (P14598 whole entry, looked up): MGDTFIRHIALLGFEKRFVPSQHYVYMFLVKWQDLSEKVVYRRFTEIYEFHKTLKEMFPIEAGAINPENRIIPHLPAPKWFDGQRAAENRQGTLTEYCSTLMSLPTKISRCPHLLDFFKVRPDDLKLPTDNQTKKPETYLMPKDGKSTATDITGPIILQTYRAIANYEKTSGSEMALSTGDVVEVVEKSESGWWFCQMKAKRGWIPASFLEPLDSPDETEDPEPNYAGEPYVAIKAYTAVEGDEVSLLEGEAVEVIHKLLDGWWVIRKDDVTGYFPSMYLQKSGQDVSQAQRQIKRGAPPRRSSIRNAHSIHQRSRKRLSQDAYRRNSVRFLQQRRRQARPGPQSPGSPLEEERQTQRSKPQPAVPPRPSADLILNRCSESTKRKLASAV
Tb hexokinase: T. brucei hexokinase 1 inhibition; 220,000 tested, 0.11% active; recombinant TbHK1, G6PDH-coupled NADH A340; inhibition, % at 10 µM; AID 1430;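 active = inhibition of 50% or more in the single-dose primary screen; inactive = inhibition below 50%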
SDO1 yeast rescue: restores growth of sdo1-depleted yeast. S. cerevisiae sdo1-depleted JHY4D growth rescue, OD600 30 h; stronger effect = higher value; pdr5 snq2 efflux-pump mutant strain. z-score at 10 µM. 140,000 tested, 0.21% active;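 active = z-score above 3 at both the 24 hr and the 30 hr optical density reads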
RBBP9 inhibitor: human RBBP9 hydrolase inhibition; inhibition, % at 7.94 µM; 220,000 tested, 0.2% active; AID 1515; recombinant RBBP9, FP-Rh probe fluorescence polarization; O75884;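 active = inhibition above the campaign mean of all tested compounds plus 3 SD, cut at about 14% in these data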
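Material: RBBP9 protein. Amount: RBBP9 at 2.5 µM in dispensed solution, before mixing. Schedule: 30 min then 45 min, 25 °C. Medium: Tris buffer pH 8.0, NaCl, Pluronic. Measured by: fluorescence polarization. Measure: percent inhibition from mP, scaled between DMSO and no-protein wells. Replication: one well per compound.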
Yeast life ext: extends the lifespan of yeast. S. cerevisiae growth with nicotinamide, OD615; deaD strain in restrictive glucose medium. inhibition of the nicotinamide effect, % at 10 µM. 130,000 tested, 0.68% active. AID 775;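 active = inhibition above a set limit, placed 3 SD over the median of all compounds, cut at about 26% in these data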
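Assay system: engineered S. cerevisiae DeaD replicative-lifespan strain, galactose-grown log-phase cells; medium: restrictive CSMM-D dextrose medium; also added: nicotinamide, 1.5 mM, co-present with compound; schedule: 48 h compound exposure at 30 °C, humidified; detection: absorbance at 615 nm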
BB579 growth dn: yeast BB579 growth reduction in restrictive medium; AID 804; S. cerevisiae BB579 growth, OD615, 48 h; 140,000 tested, 0.51% active; inhibition, % at 10 µM;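 active = inhibition above a set limit, 3 SD over the mean compound inhibition, cut at about 44% in these data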
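System: Saccharomyces cerevisiae DeaD strain BB579, replicative lifespan model yeast. Buffer or medium: restrictive glucose-based CSMM-D medium. Doses: one dose, 10 µM compound with 0.25% DMSO. Timing: 4 h preincubation and 48 h exposure at 30 °C. Detection: turbidity as optical density at 615 nm. Benchmarks: amphotericin B 10 µg/mL, positive.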
RBBP9 confirm: confirmation of human RBBP9 inhibitors; shares compounds with RBBP9 inhibitor; recombinant RBBP9, FP-Rh probe fluorescence polarization; inhibition, % at 7.94 µM; 410 tested, 36% active;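 active = inhibition above the hit cutoff derived for the primary screen, cut at about 15% in these data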
A number is an active result; i = inactive; nt = not tested or not shown. Rows were chosen to be rich in hits. Some 1.6% of all compounds tested hit in one or more screens of this group.

SMILES	NCF1 inh	Tb hexokinase	SDO1 yeast rescue	RBBP9 inhibitor	Yeast life ext	BB579 growth dn	RBBP9 confirm
COc1cc(/C=C(/C)[N+](=O)[O-])ccc1OCc1ccccc1Cl	i	i	i	i	i	i	nt
CCN(CC)P(=O)(NC(=O)c1cccn1C)N(CC)CC	i	i	nt	i	nt	nt	nt
O=c1[nH]c(=O)n(Cc2ccco2)c(O)c1C=NC1CC1	i	i	i	i	i	i	nt
CC(C)N(Cc1ccco1)/N=C/c1c(O)n(Cc2ccccc2)c(=O)[nH]c1=O	i	i	nt	19	nt	nt	i
CCC(C)n1c(O)c(C=NC(C)c2ccccc2)c(=O)[nH]c1=S (configuration not stated)	i	i	nt	16	nt	nt	i
CC1CCC(C(=O)NC(C(=O)N2CCC3(CC2)OCCO3)C(C)C)CC1 (configuration not stated)	i	i	i	i	i	i	nt
